Legend:
Type in all cases: functional
Mus musculus [1] = test: Trypanocidal Activity at I.C.E. value 0.24 when administered subcutaneously.
How it was run: (§1)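 Blood-stage T. rhodesiense infection came from a standard inoculum lethal to all untreated mice. Drug was given by subcutaneous injection to groups of five mice. Survival beyond 30 days counted as cure. […] Sub-curative doses scored 0, and data were normalized at each dose.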

Mus musculus [2] = test: Trypanocidal Activity at I.C.E. value 0.52 when administered subcutaneously.; how it was run: as §1
Mus musculus [3] = test: Trypanocidal Activity at I.C.E. value 0.47 when administered subcutaneously.; how it was run: as §1
Mus musculus [4] = test: Trypanocidal Activity at I.C.E. value 0.32 when administered subcutaneously.; how it was run: as §1
Mus musculus [5] = test: Trypanocidal Activity at I.C.E. value 0.36 when administered subcutaneously.
[6] = system: Trypanosoma brucei rhodesiense; test: In Vitro measurement of inhibition of thymidine uptake in cell culture of Trypanosoma rhodesiense; conditions: read-out: ID50 (the source's name)
How it was run: (§2)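 Parasites harvested from infected rats and incubated 3 h across a drug concentration series, usually 0.1–100 µg/mL. Incorporation of radiolabeled thymidine measured. ID50 is the concentration (µg/mL) producing 50% inhibition.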

[7] = system: Trypanosoma brucei rhodesiense; test: In Vitro measurement of inhibition of leucine uptake in cell culture of Trypanosoma rhodesiense; conditions: read-out: ID50 (the source's name)
How it was run: (§3)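 Trypanosomes harvested from infected rats, cultured 3 h with several concentrations of drug, usually 0.1–100 µg/mL. Radiolabeled L-leucine uptake measured. ID50 is the concentration in µg/mL giving 50% inhibition of incorporation.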

Mus musculus [8] = test: Trypanocidal Activity at I.C.E. value 0.17 when administered subcutaneously.
Mus musculus [9] = test: Trypanocidal Activity at I.C.E. value 0.45 when administered subcutaneously.; how it was run: as §1
Mus musculus [10] = test: Trypanocidal Activity at I.C.E. value 0.29 when administered subcutaneously.; how it was run: as §1
Mus musculus [11] = test: Trypanocidal Activity at I.C.E. value 0.57 when administered subcutaneously.
How it was run: (§4)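 Mice, in groups of five per dose, were given a standard inoculum of blood-stage T. rhodesiense that is lethal to all untreated controls, then dosed subcutaneously. Usually 11 dose levels were used (2^n × 0.42 mg/kg).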

Mus musculus [12] = test: Trypanocidal Activity at I.C.E. value 0.57 when administered perorally.
Mus musculus [13] = test: Trypanocidal Activity at I.C.E. value 0.44 when administered subcutaneously.; how it was run: as §1
Mus musculus [14] = test: Trypanocidal Activity at I.C.E. value 0.16 when administered subcutaneously.
Mus musculus [15] = test: Trypanocidal Activity at I.C.E. value 0.65 when administered subcutaneously.; how it was run: as §4
Mus musculus [16] = test: Trypanocidal Activity at I.C.E. value 0.38 when administered subcutaneously.; how it was run: as §1
Mus musculus [17] = test: Trypanocidal Activity at I.C.E. value 0.34 when administered subcutaneously.; how it was run: as §1
[18] = system: Trypanosoma brucei rhodesiense; test: In Vitro measurement of inhibition of thymidine uptake in cell culture of Trypanosoma rhodesiense.; conditions: read-out: ID50 (the source's name); how it was run: as §2
[19] = system: Trypanosoma brucei rhodesiense; test: In Vitro measurement of inhibition of Leucine uptake in cell culture of Trypanosoma rhodesiense.; conditions: read-out: ID50 (the source's name); how it was run: as §3
Mus musculus [20] = test: Trypanocidal Activity at I.C.E. value 0.39 when administered subcutaneously.; how it was run: as §1

`Br.Cc1ccn2cc(-c3ccc(/C=N/NC(=N)N4CCN(C)CC4)cc3)[n+](C)c2c1.[Br-]` gave a CD50 (Mus musculus [1]) of 3.3 mg/kg.

`Br.CCNC(=N)N/N=C/c1ccc(OCc2cn3c(C)cccc3[n+]2C)cc1.[Br-]` gave a CD50 (Mus musculus [2]) of 0.4 mg/kg.

With `Br.CCCC/N=C(/NCCCC)N/N=C/c1ccc(-c2cn3ccc(C)cc3[n+]2C)cc1.[Br-]` the CD50 (Mus musculus [1]) was 53 mg/kg.

`Br.Cc1c(-c2ccc(/C=N/NC(=N)N3CCCC3)cc2)[n+](C)c2ccccn12.[Br-]` was tested, and the CD50 (Mus musculus [3]) was 0.2 mg/kg.

`Br.C/N=C(/NC)N/N=C/c1ccc(OCc2cn3c(C)cccc3[n+]2C)cc1.[Br-]` gave a CD50 (Mus musculus [4]) of 3.3 mg/kg.

With `Br.C=CC[n+]1c(-c2ccc(/C=N/NC(=N)N)cc2)cn2ccccc21.[Br-]` the CD50 (Mus musculus [5]) was 0.4 mg/kg.

Compound `CC(=O)Nc1ccc(-c2cn3ccc4ccccc4c3[n+]2C)cc1.[Br-]` has an IC50 [6] of 3.2 µg/mL, an IC50 [7] of 5.2 µg/mL and a CD50 (Mus musculus [8]) of 212 mg/kg.

For `Br.Cc1c(-c2ccc(/C=N/NC(=N)N)cc2)[n+](C)c2ccccn12.[Br-]`, the CD50 (Mus musculus [9]) was 0.2 mg/kg.

`Br.C[n+]1c(-c2ccc(/C=N/NC(=N)N)cc2)c([N+](=O)[O-])n2ccccc21.[Br-]` showed an IC50 [6] of 2.7 µg/mL, an IC50 [7] of 1.7 µg/mL and a CD50 (Mus musculus [10]) of 3.3 mg/kg.

With `Br.COc1ccc2n(c1)cc(-c1ccc(/C=N/NC(=N)SC)cc1)[n+]2C.[Br-]` the CD50 (Mus musculus [3]) was 13 mg/kg.

`C[n+]1c(-c2ccc(/C=N/NC(=O)c3ccc(N)cc3)cc2)cn2ccccc21.Cc1ccc(S(=O)(=O)[O-])cc1` was tested, and the CD50 (Mus musculus [11]) was 0.8 mg/kg.

In the case of `Cc1ccc(S(=O)(=O)N/N=C/c2ccc(-c3cn4ccccc4[n+]3C)cc2)cc1.[Br-]`, the CD50 (Mus musculus [8]) is reported as 53 mg/kg.

Work on `Br.Cn1c(COc2ccc(/C=N/NC3=NCCCN3)cc2)[n+](C)c2ccccc21.[Br-]` yielded an IC50 [6] of 4.4 µg/mL, a CD50 (Mus musculus [12]) of 6.6 mg/kg and a CD50 (Mus musculus [2]) of 1.6 mg/kg. For the same compound, the IC50 [7] was > 10 µg/mL.

Work on `Cc1ccc(S(=O)(=O)[O-])cc1.Cc1cccc2n1cc(-c1ccc(COc3ccc(/C=N/NC(=O)c4ccc(N)cc4)cc3)cc1)[n+]2C` yielded a CD50 (Mus musculus [13]) of 13 mg/kg.

With `Br.CCSc1ccc2n(c1)cc(-c1ccc(/C=N/NC(=N)SC)cc1)[n+]2C.[Br-]` the CD50 (Mus musculus [14]) was 106 mg/kg.

With `C[n+]1c(-c2ccc(/C=N/NC(=N)N)cc2)cn2ccsc21.Cc1ccc(S(=O)(=O)O)cc1.Cc1ccc(S(=O)(=O)[O-])cc1` the IC50 [6] was 1.4 µg/mL, the IC50 [7] was 1.3 µg/mL and the CD50 (Mus musculus [15]) was 0.4 mg/kg.

`Br.C/N=C(/N/N=C/c1ccc(-c2cn3ccc(C)cc3[n+]2C)cc1)SC.[Br-]` showed a CD50 (Mus musculus [16]) of 26 mg/kg.

Work on `C[n+]1c(-c2ccc(/C=N/NC(=N)NO)cc2)cn2ccsc21.Cc1ccc(S(=O)(=O)O)cc1.Cc1ccc(S(=O)(=O)[O-])cc1` yielded an IC50 [6] of 2 µg/mL, a CD50 (Mus musculus [2]) of 0.8 mg/kg and an IC50 [7] of 1.7 µg/mL.

Work on `Br.C[n+]1c(COc2ccc(/C=N/NC(=N)N)cc2)cn2ccccc21.[Br-]` yielded a CD50 (Mus musculus [3]) of 0.1 mg/kg, an IC50 [6] of 0.8 µg/mL and an IC50 [7] of 0.9 µg/mL.

In the case of `Cc1ccc(S(=O)(=O)O)cc1.Cc1ccc(S(=O)(=O)[O-])cc1.Cc1cccc2n1cc(/C=N/NC(=N)NO)[n+]2C`, the CD50 (Mus musculus [8]) is reported as 106 mg/kg.

For `Br.C/N=C(\NC)N/N=C/c1ccc(OCc2n(C)c3ccccc3[n+]2C)cc1.[Br-]`, the CD50 (Mus musculus [17]) was 3.3 mg/kg.

`Br.C[n+]1c(-c2ccc(/C=N/NC(=N)NCCN3CCOCC3)cc2)cn2ccccc21.[Br-]` showed an IC50 [18] of 2.3 µg/mL, a CD50 (Mus musculus [16]) of 0.8 mg/kg and an IC50 [19] of 11.7 µg/mL.

In the case of `Cc1ccc2n(c1)cc(-c1ccc(/C=N/Nc3cc(N)[nH]n3)cc1)[n+]2C.[Br-]`, the IC50 [6] is reported as > 10 µg/mL, the IC50 [7] is reported as > 10 µg/mL and the CD50 (Mus musculus [10]) is reported as 26 mg/kg.

`Cc1ccc2n(c1)cc(-c1ccc(/C=N/Nc3nc[nH]n3)cc1)[n+]2C.[Br-]` showed a CD50 (Mus musculus [20]) of 13 mg/kg and an IC50 [6] of 3.8 µg/mL.

Compound `C[n+]1c(-c2ccc(/C=N/Nc3cc(N)[nH]n3)cc2)cn2ccccc21.[Br-]` has a CD50 (Mus musculus [10]) of 13 mg/kg.

In the case of `C[n+]1c(-c2ccc(C(=N)NO)cc2)cn2ccccc21.[Cl-]`, the CD50 (Mus musculus [10]) is reported as 53 mg/kg.

Compound `Br.CC(Cc1ccncc1)NC(=N)N/N=C/c1ccc(-c2cn3ccccc3[n+]2C)cc1.[Br-]` (centres undefined) has a CD50 (Mus musculus [16]) of 0.8 mg/kg.

With `Cc1ccc2n(c1)cc(-c1ccc(C(=N)NO)cc1)[n+]2C.[Cl-]` the CD50 (Mus musculus [14]) was 106 mg/kg.

With `C[n+]1c(COc2ccc(/C=N/Nc3nc[nH]n3)cc2)cn2ccccc21.[Br-]` the IC50 [6] was 0.5 µg/mL and the IC50 [7] was > 10 µg/mL.

Compound `Br.CC(Cc1c[nH]cn1)NC(=N)N/N=C/c1ccc(-c2cn3ccccc3[n+]2C)cc1.[Br-]` (centres undefined) has a CD50 (Mus musculus [16]) of 1.6 mg/kg.
